The target in test [1] is Glutamate [NMDA] receptor. Kind of test: The compound was tested for the inhibitory activity against N-methyl-D-aspartate glutamate receptor from mid-frontal region of human brain by measuring spermine-enhanced [3H]- MK-801 binding. The method in brief: (§1)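 Crude synaptosomal membranes from the named human brain region, frozen at -70°C, then washed in water and in 5 mM Tris-HCl pH 7.4. Duplicate tubes at room temperature held membranes (about 0.25 mg/mL protein), 30 μM spermine, 2 nM [3H]MK-801 and peptide at 10^-9–10^-4 M, without added Ca2+ or with 1.5 mM CaCl2. Nonspecific binding was taken with 3 μM unlabeled MK-801. After 45 min, samples were filtered onto GF/B and counted by scintillation.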

Test [2] has as its target Glutamate [NMDA] receptor. Kind of test: The compound was tested for the inhibitory activity against N-methyl-D-aspartate glutamate receptor from sensorimotor gyri region of human brain by measuring spermine-enhanced [3H]- MK-801 binding. The method, boiled down:
as §1

Test [3] concerns the target Glutamate [NMDA] receptor. Put plainly: The compound was tested for the inhibitory activity against N-methyl-D-aspartate glutamate receptor from superior temporal region of human brain by measuring spermine-enhanced [3H]- MK-801 binding. The method, boiled down: as §1

From ChEMBL document CHEMBL1132567, “Structure-activity studies of conantokins as human N-methyl-D-aspartate receptor modulators” (J Med Chem, 1999) come the findings set out here.

Starred links: 1 amine or outer side, 2 acyl side, 3 side chain; linkers in the order of their positions; H or OH if unused. Positions of bridges follow the written chain, without caps; N, C: chain ends. Non-standard residues stand in square brackets, D forms with d. Residues, ends and D or L forms follow the SMILES beside them. X1 = NC(=O)CC[C@@H](C(=O)[*:2])[C@H](CC(N)=O)N[*:1]; NMeN = CN[C@@H](CC(N)=O)C(=O)O

Consider `CC[C@@H](C)[C@H](NC(=O)[C@H](CC(C)C)NC(=O)[C@@H]1CCC(=O)NCCCC[C@H](NC(=O)[C@H](CCC(N)=O)NC(=O)[C@H](CC(C)C)NC(=O)[C@H](CCC(=O)O)NC(=O)[C@H](CCC(=O)O)NC(=O)[C@H](CCC(=O)O)NC(=O)CN)C(=O)N[C@@H](CC(N)=O)C(=O)N[C@H](CCC(N)=O)C(=O)N1)C(=O)N[C@@H](CCCN=C(N)N)C(=O)N[C@@H](CCC(=O)O)C(=O)N[C@@H](CCCCN)C(=O)N[C@@H](CO)C(=O)N[C@@H](CC(N)=O)C(N)=O`, for which, in test [1], the IC50 (as a rule, the concentration that gives 50% inhibition) stood at 8480 nM.

Consider H-GEEEYQKNQELIREKSN-NH2, for which the results for the IC50 in test [2], in test [3] and in test [1] were 47 nM, 56 nM and 99 nM, respectively.

In the case of `CC[C@H](C)[C@H](NC(=O)[C@H](CC(C)C)NC(=O)[C@H](CCC(=O)O)NC(=O)[C@H](CCC(N)=O)NC(=O)[C@H](CC(N)=O)NC(=O)[C@H](C)NC(=O)[C@H](CCC(N)=O)NC(=O)[C@H](CC(C)C)NC(=O)[C@H](CCC(=O)O)NC(=O)[C@H](CCC(=O)O)NC(=O)[C@H](CCC(=O)O)NC(=O)CN)C(=O)N[C@@H](CCCN=C(N)N)C(=O)N[C@@H](CCC(=O)O)C(=O)N[C@@H](CCCCN)C(=O)N[C@@H](CO)C(=O)N[C@@H](CC(N)=O)C(N)=O`, the IC50 in test [2] amounted to 766 nM; in test [3], 1680 nM; in test [1] it was 3360 nM.

Regarding `CC[C@@H](C)[C@H](NC(=O)[C@H](CC(C)C)NC(=O)[C@H](CCC(=O)O)[C@H](CCC(N)=O)NC(=O)[C@H](CC(N)=O)NC(=O)[C@H](CCC(=O)O)NC(=O)[C@H](CCC(N)=O)NC(=O)[C@H](CC(C)C)NC(=O)[C@H](CCC(=O)O)NC(=O)[C@H](CCC(=O)O)NC(=O)[C@H](CCC(=O)O)NC(=O)CN)C(=O)N[C@@H](CCCN=C(N)N)C(=O)N[C@@H](CCC(=O)O)C(=O)N[C@@H](CCCCN)C(=O)N[C@@H](CO)C(=O)N[C@@H](CC(N)=O)C(N)=O`, the IC50 in test [2] was 59 nM; in test [3], 21 nM; in test [1] it was 69 nM.

As to H-GEEEYQANQELIREKSN-NH2, the IC50 in test [2] came out at 475 nM; in test [3], 570 nM; in test [1], 546 nM.

Consider `CSCC[C@H](NC(=O)[C@H](CCCCN)NC(=O)[C@H](CCC(N)=O)NC(=O)[C@H](Cc1ccc(O)cc1)NC(=O)[C@H](CCC(=O)O)NC(=O)[C@H](CCC(=O)O)NC(=O)[C@H](CCC(=O)O)NC(=O)CN)C(=O)N[C@@H](CC(C)C)C(=O)N[C@@H](CCC(=O)O)C(=O)N(C)[C@@H](CC(N)=O)C(=O)N[C@@H](CC(C)C)C(=O)N[C@@H](CCCN=C(N)N)C(=O)N[C@@H](CCC(=O)O)C(=O)N[C@@H](C)C(=O)N[C@@H](CCC(=O)O)C(=O)N[C@H](C(=O)N[C@@H](CCCCN)C(=O)N[C@@H](CCCCN)C(=O)N[C@@H](CC(N)=O)C(=O)N[C@@H](C)C(N)=O)C(C)C` (H-GEEEYQKMLE[NMeN]LREAEVKKNA-NH2), for which the IC50 in test [1] was 125 nM.

For the compound H-GEEELQEDQELIREKSD-NH2, the IC50 in test [2] came to 18 nM; in test [3], 9 nM; in test [1] it was 20 nM.

For `CC[C@H](C)[C@H](NC(=O)[C@H](CC(C)C)NC(=O)[C@H](CCC(=O)O)NC(=O)[C@H](CCC(N)=O)NC(=O)[C@H](CC(N)=O)NC(=O)[C@H](CCCCN)NC(=O)[C@H](CCC(N)=O)NC(=O)[C@H](CC(C)C)NC(=O)[C@H](CCC(=O)O)NC(=O)[C@H](CCC(=O)O)NC(=O)[C@H](CCC(=O)O)NC(=O)CN)C(=O)N[C@@H](CCCN=C(N)N)C(=O)N[C@@H](CCC(=O)O)C(=O)N[C@@H](CCCCN)C(=O)N[C@@H](CO)C(=O)N[C@@H](CC(N)=O)C(N)=O`, in test [1], the IC50 is 11000 nM.

Regarding H-GEEELQEN-NH2, the figures for the IC50 in test [2], in test [3] and in test [1] were 58 nM, 23 nM and 94 nM, respectively.

With `CC[C@H](C)[C@@H]1NC(=O)[C@H](CC(C)C)NC(=O)[C@@H](NC(=O)[C@H](CCC(N)=O)[C@H](CC(N)=O)NC(=O)[C@H](C)NC(=O)[C@H](CCC(N)=O)NC(=O)[C@H](CC(C)C)NC(=O)[C@H](CCC(=O)O)NC(=O)[C@H](CCC(=O)O)NC(=O)[C@H](CCC(=O)O)NC(=O)CN)CCC(=O)NCCCC[C@@H](C(=O)N[C@@H](CCC(=O)O)C(=O)N[C@@H](CCCCN)C(=O)N[C@@H](CO)C(=O)N[C@@H](CC(N)=O)C(N)=O)NC1=O` (H-GEEELQA[X1]ELIKEKSN-NH2; lactam 9-12), the IC50 in test [1] is above 20000 nM.
